Consider 1 compound from ChEMBL document CHEMBL4477182, “Evaluation of the Intestinal Absorption Mechanism of Casearin X in Caco-2 Cells with Modified Carboxylesterase Activity” (J Nat Prod, 2016).

Data set [1] is described as follows: Permeability from apical to basolateral side in human Caco2 cells assessed as drug recovery at 2 uM after 60 mins in absence of CES inhibitor BNPP by LC-MS method. The data set is classed as ADME, cell-based. Particulars: Caco-2, read-out: Drug recovery. Summed up: (§1)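 Caco-2 monolayers grown 19−21 days on Transwell inserts. Pretreated 40 min at 37 °C with 200 μM BNPP in HBSS on both sides, or sham HBSS, then 40 min DMEM washout. Monolayers with TEER >250 Ω cm2 were dosed at 2 μM (1% DMSO) on the donor side; basolateral buffer had 4% FBS. Shaken at 37 °C. Buffer, cell and plastic extracts at 10, 60 and 120 min were measured by LC-MS for total recovery; mean(SD), n = 3.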
In general terms: Caco-2 monolayers are a common model of the intestinal barrier.

Data set [2] is described as follows: Permeability from basolateral to apical side in human Caco2 cells assessed as drug recovery at 2 uM after 60 mins in absence of CES inhibitor BNPP by LC-MS method. To be noted: Caco-2, read-out: Drug recovery. The data set is classed as ADME, cell-based. In outline:
as §1

The next data set concerns Caco-2. As to the kind of experiment: Cytotoxicity against human Caco2 cells assessed as reduction in cell viability after 5 hrs by MTT assay. To be noted: caco-2, 5 h. The data set is classed as cell-based. In outline: (§2)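 Caco-2 cells (passage 60−65) seeded at 1.14 × 10^5 cells/cm2, grown 24 h, then exposed in transport buffer (pH 7.4) to 1, 2, 3, 4, 5 and 10 μM for 5 h at 37 °C, 8% CO2. After a DPBS wash, MTT was added for 2 h. A 1% DMSO blank gave background. n = 18; ANOVA with Bonferroni test.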
(Tetrazolium dyes change colour on reduction, which living cells bring about.)

Data set [3] is described as follows: Cytotoxicity against human Caco2 cells assessed as cell viability at 1 uM after 5 hrs by MTT assay relative to control. Format: cell-based. Particulars: Caco-2 cells, read-out: Activity. Summed up: as §2
The nature of data set [4]: Permeability from basolateral to apical side in human Caco2 cells assessed as drug recovery at 2 uM after 10 mins in presence of CES inhibitor BNPP by LC-MS method. The data set is classed as ADME, cell-based. Particulars: Caco-2, with BNPP (CES inhibitor), concentration not stated, read-out: Drug recovery. In outline:
as §1

A short description of data set [5]: Permeability from apical to basolateral side in human Caco2 cells assessed as drug recovery at 2 uM after 10 mins in absence of CES inhibitor BNPP by LC-MS method. The data set is classed as ADME, cell-based. Particulars: Caco-2, read-out: Drug recovery. In outline:
as §1

A short description of data set [6]: Permeability from basolateral to apical side in human Caco2 cells assessed as drug recovery at 2 uM after 60 mins in presence of CES inhibitor BNPP by LC-MS method. Particulars: Caco-2, with BNPP (CES inhibitor), concentration not stated, read-out: Drug recovery. Format: ADME, cell-based. Summed up: as §1
Data set [7] can be described thus: Permeability from apical to basolateral side in human Caco2 cells assessed as drug recovery at 2 uM after 60 mins in presence of CES inhibitor BNPP by LC-MS method. Format: ADME, cell-based. To be noted: Caco-2, with BNPP (CES inhibitor), concentration not stated, read-out: Drug recovery. Summed up:
as §1

Data set [8] in a line: Cytotoxicity against human Caco2 cells assessed as cell viability at 2 uM after 5 hrs by MTT assay relative to control. Format: cell-based. To be noted: Caco-2 cells, read-out: Activity. Summed up: as §2
A short description of data set [9]: Permeability from apical to basolateral side in human Caco2 cells assessed as drug recovery at 2 uM after 10 mins in presence of CES inhibitor BNPP by LC-MS method. The data set is classed as ADME, cell-based. To be noted: Caco-2, with BNPP (CES inhibitor), concentration not stated, read-out: Drug recovery. Summed up: as §1
Another data set addresses T1, Cocaine esterase (Homo sapiens, UniProt O00748).
T1 sequence (O00748 whole entry): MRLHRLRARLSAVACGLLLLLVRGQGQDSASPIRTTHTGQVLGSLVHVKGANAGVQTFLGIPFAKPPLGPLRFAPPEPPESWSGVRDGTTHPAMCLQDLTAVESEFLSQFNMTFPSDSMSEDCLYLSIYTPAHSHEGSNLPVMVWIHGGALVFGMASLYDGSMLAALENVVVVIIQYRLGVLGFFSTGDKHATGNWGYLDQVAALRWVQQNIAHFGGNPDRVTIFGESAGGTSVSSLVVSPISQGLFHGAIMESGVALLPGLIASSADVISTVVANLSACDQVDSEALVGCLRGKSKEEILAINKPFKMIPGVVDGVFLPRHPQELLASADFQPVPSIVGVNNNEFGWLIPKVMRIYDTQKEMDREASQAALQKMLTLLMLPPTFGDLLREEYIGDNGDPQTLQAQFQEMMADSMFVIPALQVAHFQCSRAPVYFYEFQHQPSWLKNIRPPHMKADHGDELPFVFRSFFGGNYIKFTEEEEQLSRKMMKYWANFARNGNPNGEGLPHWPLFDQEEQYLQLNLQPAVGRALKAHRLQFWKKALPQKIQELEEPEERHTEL
As to the kind of experiment: Drug metabolism assessed as human CE2-mediated compound hydrolysis by measuring specific activity of enzyme per mg of protein at 1 uM incubated for 30 mins. Particulars: 0.5 h. The data set is classed as ADME. Summed up:
(§3)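 Purified human hCE2 (0.2 μg/mL) in 90 mM KH2PO4, 40 mM KCl, pH 7.3, preincubated 5 min at 37 °C. Reaction started with 1 μM substrate (0.1% DMSO final) and sampled every 5 min to 30 min, in triplicate. Quenched with ice-cold acetonitrile and quantified by LC-MS (SIM, m/z 555 Na adduct). Half-life = ln 2 / slope of ln % remaining versus time.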

The nature of data set [10]: Permeability from basolateral to apical side in human Caco2 cells assessed as drug recovery at 2 uM after 120 mins in presence of CES inhibitor BNPP by LC-MS method. Format: ADME, cell-based. Particulars: Caco-2, with BNPP (CES inhibitor), concentration not stated, read-out: Drug recovery. In outline: as §1
Data set [11] has as its target T2, CE2 (cocaine esterase) (Homo sapiens, UniProt O00748).
T2 sequence (O00748 whole entry): T1 sequence (O00748 whole entry)
As to the kind of experiment: Drug metabolism assessed as human CE2-mediated compound hydrolysis by measuring compound half life at 1 uM incubated for 30 mins by LC-MS analysis. Format: ADME. Particulars: human CE2 enzyme. Summed up:
as §3

In data set [12] the target is T2, CE2 (cocaine esterase). As to the kind of experiment: Drug metabolism assessed as human CE2-mediated compound hydrolysis at 1 uM incubated for 30 mins measured every 5 mins by LC-MS analysis. Format: ADME. Particulars: human CE2 enzyme, read-out: Drug metabolism. Summed up: as §3
Data set [13] can be described thus: Permeability from basolateral to apical side in human Caco2 cells assessed as drug recovery at 2 uM after 10 mins in absence of CES inhibitor BNPP by LC-MS method. To be noted: Caco-2, read-out: Drug recovery. Format: ADME, cell-based. In outline: as §1
Data set [14] can be described thus: Permeability from apical to basolateral side in human Caco2 cells assessed as drug recovery at 2 uM after 120 mins in absence of CES inhibitor BNPP by LC-MS method. Format: ADME, cell-based. Particulars: Caco-2, read-out: Drug recovery. Summed up: as §1
Data set [15] is described as follows: Permeability from basolateral to apical side in human Caco2 cells assessed as drug recovery at 2 uM after 120 mins in absence of CES inhibitor BNPP by LC-MS method. To be noted: Caco-2, read-out: Drug recovery. The data set is classed as ADME, cell-based. Summed up: as §1
Data set [16] is described as follows: Permeability from apical to basolateral side in human Caco2 cells assessed as drug recovery at 2 uM after 120 mins in presence of CES inhibitor BNPP by LC-MS method. Particulars: Caco-2, with BNPP (CES inhibitor), concentration not stated, read-out: Drug recovery. The data set is classed as ADME, cell-based. In outline:
as §1

As usually defined, the half-life is the time needed for the level to fall by half in the phase considered.

Regarding `C=C/C(C)=C\C[C@]1(C)[C@H](C)C[C@H](O)[C@@]23C(=C[C@H](OC(=O)CCC)C[C@@H]12)[C@@H](OC(=O)CCC)O[C@H]3OC(C)=O`, the recovery at 1 h, 2 µM was 33.3% in [1], 46.5% in [2], 89.3% in data set [6] and 87.2% in [7]. Further, the Activity entry in the data set on Caco-2 was “Dose-dependent effect”. The viability at 5 h, 1 µM in data set [3] was 98.9%. Moreover, the recovery at 10 min, 2 µM in data set [4] is 93.9%; in data set [5] it was 68.4%; in data set [9] it was 85.4%; in data set [13] it was 74.4%. Further, the viability at 5 h, 2 µM in [8] came out at 97.9%. Besides, at Cocaine esterase, the Drug metabolism came to 55.8 pmol/min. In addition, the recovery at 2 h, 2 µM in data set [10] stood at 92.9%; in data set [14], 12%; in [15], 27.6%; in data set [16], 87.4%. Moreover, the half-life at 1 µM on CE2 (cocaine esterase) [11] came to 49.5 min. Also, at CE2 (cocaine esterase) [12], the metabolised at 0.5 h, 1 µM is 30%.
